# Test results taken from PubChem BioAssay.
# A number with no mark means an inactive call. Inconclusive results are not listed. The source made the active and inactive calls.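 How the source made its calls, unless noted: active means growth inhibition above 25% in both replicates, a cutoff set 3 SD above the mean; inconclusive means above 25% in only one replicate; inactive means the rest.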
# Columns and labels:
# [1] = S. cerevisiae growth inhibition in permissive medium (OD615), pilot counter-assay for S. cerevisiae lifespan shortening project, permissive growth control (AID 705); conditions: OD615, 24 h, at 10 µM, active compounds read high
# Summary of the method: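 Timing: 24 h exposure, 30 °C / Material: Saccharomyces cerevisiae strain carrying genetically modified DeaD replicative-lifespan system / Signal: OD at 615 nm / Compound: 10 µM single dose, 0.25% DMSO / Medium: SC raffinose/galactose permissive medium / Evaluation: reduction in yeast growth (OD615)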
# [2] = S. cerevisiae growth inhibition in restrictive medium, OD615, pilot screen, restrictive growth control, yeast lifespan reduction project (AID 706;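 active means growth inhibition above a set limit, 3 SD over mean compound inhibition, in both replicates, cut at about 43% in these data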;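 further: modified DeaD lifespan yeast strain shifted to restrictive glucose medium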); conditions: OD615, 48 h, at 10 µM, active compounds read high
# Summary of the method: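 System: Engineered S. cerevisiae DeaD strain | Detection: OD615 | Buffer or medium: CSMM-D glucose medium | Doses: 10 µM compound, 0.25% DMSO | Timing: 4 h pre-growth plus 48 h compound exposure, 30 °C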
# [3] = doxorubicin toxicity protection in MRP-1 cells – H69AR cells, CellTiter-Glo, duplicate, MRP-1 activator project, pilot screen (AID 807;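 active means viability increase at or above a cutoff of the median across tested compounds plus 3 SD, cut at about 8.5% in these data, passing the limit was not always enough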;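 further: compound pretreatment 18-22 h then 72 h combined with doxorubicin; 0% = doxorubicin alone and 100% = vehicle without doxorubicin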); conditions: H69AR viability with doxorubicin, CellTiter-Glo luminescence; at 10 µM; active compounds read high
# [4] = viability of HCT116 without oncogenic beta-catenin – human colon tumor cells, pilot screen (AID 823;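 active means cell viability at or below a set limit in both duplicate runs, the limit being the all-compound median minus 4 SD, cut at about 23% in these data, passing the limit was not always enough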;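 further: 0% = wells killed by 20 µM Hyamine and 100% = untreated DMSO cell wells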); conditions: HCT116 beta-catenin knockout viability, CellTiter-Glo, 60 h; at 10 µM; active compounds read low
# [5] = viability of PTEN-null HCT116 cells – cell-based, HCT116 clonal line, CellTiter-Glo, pilot screen (AID 824;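 active means viability at or below 27.92% in each of two runs, the all-compound median minus 4 SD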;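 further: 0% = 20 µM Hyamine control and 100% = vehicle cell control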); conditions: HCT116 PTEN-deleted viability, 60 h, at 10 µM, active compounds read low
# [6] = RAM pathway blockade in budding yeast – dse1pr::URA3 reporter, 5-FOA selection, pilot screen (AID 869;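 active means inhibition over a set limit, the all-compound mean plus 3 SD, in both replicate runs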;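 further: 0% = DMSO wells with no growth and 100% = 10 µM 1-NA-PP1 with full growth; RAM network block rescues cells from 5-FOA so hits raise OD615 growth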); conditions: S. cerevisiae dse1pr::URA3 5-FOA growth, OD615, 2 d; at 10 µM; active compounds read high; strain carries analog-sensitive mutant Cbk1 kinase
# [7] = RAM signaling pathway blockade in yeast – S. cerevisiae, Pdr1DBD-CYC8 efflux-inhibited sensitized strain, primary screen (AID 1298;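 active means RAM network inhibition above 8.4% in each of two replicates, 3 SD over the compound average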;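 further: 0% = DMSO untreated cells without growth and 100% = 10 µM 1-NA-PP1 full growth; higher means more yeast growth rescued from 5-FOA killing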); conditions: S. cerevisiae cbk1-as DSE1-URA3 strain, 5-FOA growth OD615, 2 d; at 50 µM; active compounds read high
Structure (SMILES),growth inhibition [1] [%],growth inhibition [2],viability increase [3] [%],viability [4] [%],viability [5] [%],inhibition [6] [%],RAM network inhibition [7] [%]
CCCCOC(=O)Nc1sc2c(c1C(=O)OC)CCC2,-6.32,6.97%,-2.72,96.2,92.4,0.325,8.11
O=C(c1ccccc1F)N1CCN(S(=O)(=O)c2ccc3c(c2)OCCO3)CC1,-6.31,3.28%,-5.24,90.5,91.3,3.16,2.93
Cc1noc(/C=C/N(C)C)c1S(=O)(=O)N1CCN(c2ccccc2)CC1,-14.8,-3.67%,-2.94,95.9,90.8,2.37,7.31
COc1ccc(C(=O)Nc2cccc(C(C)=O)c2)cc1S(=O)(=O)N1CCOCC1,-23.9,-18.5%,-1.76,92,96,2.08,2.08
Cc1sc2ncnc(NCc3ccco3)c2c1C,4.72,6.04%,-6.03,55.6,62.3,1.61,6.13
COc1ccc(Cl)cc1C(=O)NCC(C)C,6.51,8.17%,-0.38,95.7,90.4,2.71,4.05
COc1ccc(-n2c(Cc3cccn3C)nnc2SCC(=O)N2CCOCC2)cc1,3.14,10.2%,-1.11,103,96,1.11,0.98
CCCCNC(=O)CC1Nc2ccccc2NC1=O (configuration not stated),5.04,4.59%,-2.91,113,93,0.83,5.83
CCn1c(-c2ccc(N)cc2)nc2ccccc21,-7.32,7.48%,-3.43,103,83.5,1.18,0.72
CCN1CCN(C(=O)c2cc3c(s2)-c2ccccc2S(=O)(=O)C3)CC1,-4.69,-9.1%,-2.15,99.6,92.5,2.36,0.72
COc1cc(NC(=O)c2cc(-c3cccc(O)c3)on2)cc(OC)c1OC,-13.9,3.45%,-6.05,89.8,75.3,4.79,6.05
Cc1cc(Nc2cccc(F)c2)n2ncnc2n1,-0.15,12.3%,0,101,106,1.23,0.16
O=C(Oc1ccnc2cc(Cl)ccc12)N1CCOCC1,-4.51,5.71%,-3.29,87.3,87.8,1.1,7.61
O=c1oc(-c2cccs2)nc2sc3c(c12)CCCCC3,-8.22,-6.44%,1.51,89,80.3,1.86,4.13
C=C(Br)Cn1c(CC(C)C)nc2ccccc21,13.3,-14.3%,-4.96,85.1,83.7,0.265,4.37
COc1ccc(C2CC(c3ccccc3C)n3nc(N)nc3N2)cc1 (configuration not stated),1.94,17.8%,0.56,96.1,87.6,2.3,1.89
O=C(CNS(=O)(=O)c1cccc2nsnc12)NC1CCCCC1,-8.49,-16.5%,-1.47,96.2,92.3,1.06,1.3
O=C(CCN1C(=O)c2ccccc2C1=O)OCn1nnc2ccccc2c1=O,-14.7,-15.3%,-0.15,107,100,4.12,2.39

Structure (SMILES),growth inhibition [1] [%],growth inhibition [2],viability increase [3] [%],viability [4] [%],viability [5] [%],inhibition [6] [%],RAM network inhibition [7] [%]
Cc1ccc(CNC(=O)CS(=O)Cc2nc(-c3cccs3)oc2C)cc1 (configuration not stated),13.6,57.4% (active),-2.97,90.5,92.7,1.67,2.88
CCN1CCN(Cc2ccc(NC(=O)CC3Oc4ccc(C)cc4NC3=O)cc2)CC1 (configuration not stated),-3.29,1.68%,-0.91,93,101,0.29,2.33
COC1=CC(=O)OC12CCCCC2,3.99,-2.73%,-0.88,94.7,95.8,1.27,2.11
O=C(NCc1cccnc1)C1CC(=O)N(c2ccc(F)cc2)C1 (configuration not stated),-18,-11.7%,1.27,93.8,101,0.485,2.83
CCSc1nnc(Cc2cc(=O)[nH]c(=O)[nH]2)n1-c1ccc(Cl)cc1,-15.2,-10%,-0.84,104,102,1.5,-0.99
COc1ccc(OC)c(S(=O)(=O)n2nc(-c3ccccc3)cc2N)c1,-6.75,-2.54%,-2.02,104,103,0.795,1.93
CCOC(=O)N1CCN(C(=O)C2CCCN(c3nc4ccc(OCC)cc4s3)C2)CC1 (configuration not stated),-6.49,-7.45%,-1.32,90.6,89.7,0.33,5.16
O=C1c2oc3ccc(F)cc3c(=O)c2C(c2ccncc2)N1CCN1CCOCC1 (configuration not stated),3.02,3.27%,0.53,110,99.2,1.26,0.47
CC(=O)c1c(NCc2ccccc2)nc(=O)n(-c2ccccc2)c1C,-4.12,4.42%,-1.28,94.7,97,1.98,4.07
CCn1ncc(C2=NOC(C(=O)Nc3c(C)n(C)n(-c4ccccc4)c3=O)C2)c1C (configuration not stated),-7.05,5.18%,0.26,96.1,95.8,0.855,2.78
O=C(O)c1cc(Cl)c(Cl)cc1C(=O)N1CCOCC1,-26.1,-13.7%,-0.17,94,89.5,1.38,1.67
CCOC(=O)C1=C(CS(=O)(=O)c2ccccc2)NC(=O)NC1c1ccccc1OCC (configuration not stated),-15.1,-5.42%,0.13,98.7,101,2.07,-0.04
CCOC(=O)c1oc2cc(O)ccc2c(=O)c1-c1ccccc1OC,-11.6,-0.685%,-1.98,98.4,92,-0.595,5.56
CC(CN(C)Cc1ccccc1)OC(=O)C1COc2ccccc2O1 (configuration not stated),-9.66,6.59%,0.39,101,102,1.3,2.25
Cc1nn(Cc2ccccc2)c(N)c1-c1ccccc1,-8.39,-9.23%,-0.57,95.2,87.1,2.53,2.53
CN(C)CCNC(=O)c1cc2c(=O)n(C)c3ccccc3c2n1C,0.095,-1.67%,-5.64,52.9,54.4,1.12,-0.26
O=C(O)CC1(Cc2nc(-c3cccs3)no2)CCCC1,5.79,0.06%,0.13,96.1,94.6,0.35,-0.58
O=S1(=O)N=C(Nc2ccc(O)c(CN3CCCCC3)c2)c2ccccc21,5.56,-0.14%,-3.07,90.8,97.1,2.89,6.37
